Assay results: ChEMBL document CHEMBL1158379, “Design, synthesis and hypolipidemic activity of novel 2-(m-tolyloxy) isobutyric acid derivatives” (2009)

Assays:
Assay type in all cases: functional
Rattus norvegicus [1] = assay: Hypolipidemic activity in 14 days high cholesterol diet fed Wistar albino rat hyperlipidemic model assessed as decrease in serum low density lipoprotein cholesterol level at 20 mg/kg, po administered on day 8 to 14; design: scale not given: the % may be the effect or the level left
How it was run: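 HCD model in male Wistar rats (160–180 g) on chow plus 2% cholesterol and 1% cholic acid for 14 days. Oral dosing was 20 mg/kg in 0.5% carboxymethylcellulose from day 8 to 14, with groups of six. Rats were fasted 12 h on day 14, and tail blood was taken under mild ether anesthesia. Serum was separated by centrifugation at 3000 rpm for 10 min for lipoprotein cholesterol measurement.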

Rattus norvegicus [2] = assay: Ratio of serum LDL cholesterol to serum HDL cholesterol in 14 days high cholesterol diet fed Wistar albino rat at 20 mg/kg, po administered on day 8 to 14
Rattus norvegicus [3] = assay: Hypolipidemic activity in 14 days high cholesterol diet fed Wistar albino rat hyperlipidemic model assessed as decrease in serum total cholesterol level at 20 mg/kg, po administered on day 8 to 14; design: scale not given: the % may be the effect or the level left
How it was run: (§1)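 Male Wistar rats (160–180 g), acclimatized one week, fed chow with 2% cholesterol and 1% cholic acid for 14 days. Oral dosing was 20 mg/kg in 0.5% CMC on days 8–14, with six rats per group. On day 14, after a 12 h fast, tail blood was drawn under ether. Serum was analysed by kit spectrophotometry. Results are % change versus vehicle-treated hyperlipidemic controls.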

Rattus norvegicus [4] = assay: Hypolipidemic activity in 14 days high cholesterol diet fed Wistar albino rat hyperlipidemic model assessed as decrease in serum triglyceride level at 20 mg/kg, po administered on day 8 to 14; design: scale not given: the % may be the effect or the level left; how it was run: as §1
Rattus norvegicus [5] = assay: Hypolipidemic activity in 14 days high cholesterol diet fed Wistar albino rat hyperlipidemic model assessed as increase in serum high density lipoprotein cholesterol level at 20 mg/kg, po administered on day 8 to 14; how it was run: as §1
Homo sapiens [6] = species on record: Homo sapiens; assay: Reduction of plasma triglyceride level in human; design: scale not given: the % may be the effect or the level left
Homo sapiens [7] = species on record: Homo sapiens; assay: Increase of plasma HDL cholesterol level in human

Compound | Activity (Rattus norvegicus [1]) [%] | Ratio (Rattus norvegicus [2]) | Activity (Rattus norvegicus [3]) [%] | Activity (Rattus norvegicus [4]) [%] | Activity (Rattus norvegicus [5]) [%] | Activity (Homo sapiens [6]) [%] | Activity (Homo sapiens [7]) [%]
CCNC(=S)NNC(=O)C(C)(C)Oc1cccc(C)c1 | -1.16 | 6.08 | -0.59 | 5.44 | 5.85 |  | 
Cc1cccc(OC(C)(C)C(=O)N/N=C/c2ccccc2Cl)c1 | 2.6 | 6 | 0 | -1.32 | 14.6 |  | 
COc1ccc(NC(=O)C(C)(C)Oc2cccc(C)c2)cc1 | 28.67 | 3.93 | 23.24 | 25.79 | 15.28 |  | 
Cc1cccc(OC(C)(C)C(=O)O)c1 | 19.56 | 4.62 | 15.89 | 17.98 | 10.68 |  | 
Cc1cccc(OC(C)(C)C(=O)N/N=C/c2ccccc2)c1 | 8.02 | 4.94 | 4.12 | 2.54 | 18.47 |  | 
CCOC(=O)c1ccc(NC(=O)C(C)(C)Oc2cccc(C)c2)cc1 | 5.94 | 5.2 | 2.65 | 0.43 | 15.04 |  | 
Cc1cccc(OC(C)(C)C(=O)NCCc2ccccc2)c1 | 21.21 | 4.09 | 12.95 | 1.2 | 22.45 |  | 
Cc1cccc(OC(C)(C)C(=O)N/N=C/c2ccc([N+](=O)[O-])cc2)c1 | 2.3 | 5.71 | 0.29 | -0.84 | 9.12 |  | 
C=CCNC(=S)NNC(=O)C(C)(C)Oc1cccc(C)c1 | -1 | 6.02 | -1.77 | -1.61 | 6.78 |  | 
COc1ccc(/C=N/NC(=O)C(C)(C)Oc2cccc(C)c2)cc1 | -9.39 | 5.41 |  | 9.03 | 15.8 |  | 
CC(C)(Oc1ccc(CCNC(=O)c2ccc(Cl)cc2)cc1)C(=O)O [BEZAFIBRATE] |  |  |  |  |  | 30 | 5
CCOC(=O)C(C)(C)Oc1ccc(Cl)cc1 [CLOFIBRATE] |  |  |  |  |  | 30 | 5
CC(C)OC(=O)C(C)(C)Oc1ccc(C(=O)c2ccc(Cl)cc2)cc1 [FENOFIBRATE] |  |  |  |  |  | 30 | 5
Cc1ccc(C)c(OCCCC(C)(C)C(=O)O)c1 [GEMFIBROZIL] | 5.35 | 4.81 | 4.68 | 22.23 | 25.18 |  | 
